Laboratory results: ChEMBL document CHEMBL2429850, “In vitro and in vivo effects of (-)-epigallocatechin 3-O-gallate on Leishmania amazonensis” (J Nat Prod, 2013)
Active and inactive are the calls of the source. No cut-off for these calls is given here.

Assays:
[1] = Selectivity index, ratio of CC50 for Balb/c mouse peritoneal macrophages to IC50 for promastigotes of Leishmania amazonensis IFLA/BR/1967/PH-8; assay type: functional
[2] = Cytotoxicity against Swiss mouse peritoneal macrophages after 72 hrs by Alamar blue assay; assay type: cell-based; conditions: Peritoneal macrophage cell
Procedure, shortened: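 Swiss mouse peritoneal macrophages (2 × 10^6 cells/mL) adhered 1 h at 37 °C, 5% CO2; nonadherent cells washed off. Exposed to compound (3 to 3000 μM) for 72 h, washed, then AlamarBlue (10% v/v) for 12 h at 37 °C. Absorbance read at 570 nm. IC50 by logarithmic regression. 0.1% Triton X-100 lysis as positive control; PBS vehicle control; three independent experiments.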

Mus musculus [3] = experiment: Toxicity in stationary-phase promastigotes of Leishmania amazonensis MHOM/BR/75/LTB0016 infected BALB/c mouse assessed as serum creatinine level at 30 mg/kg, po administered 5 times per week; assay type: organism-based; parameters: dose 30 mg/kg, route oral; conditions: in vivo
Procedure, shortened: (§1)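 Infected BALB/c mice (2 × 10^6 promastigotes intradermally, ear) were dosed orally at 30 mg/kg/day in PBS, once daily, five times a week, to day 52. The PBS-treated group served as control. Serum was collected at euthanasia, and ALT, AST and creatinine were measured with colorimetric kits. n = 5.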

Leishmania amazonensis [4] = experiment: Antileishmanial activity against intracellular amastigotes of Leishmania amazonensis MHOM/BR/75/LTB0016 infected in Swiss mouse peritoneal macrophages assessed as growth inhibition at 12 uM after 72 hrs; assay type: functional; conditions: MHOM/BR/75/LTB0016, 72 h, read-out: GI
Procedure, shortened: (§2)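 Peritoneal macrophages from Swiss mice (6−8 weeks), plated in RPMI at 2 × 10^6 cells/mL, infected with L. amazonensis promastigotes (MOI 3.0) for 3 h at 37 °C, 5% CO2; free parasites washed off. Infected cells incubated with compound (3, 6, and 12 μM) or PBS vehicle for 72 h. Light microscopy, ≥200 cells per coverslip in duplicate. Infection index = % infected macrophages × amastigotes/total macrophages. IC50 by logarithmic regression. Three independent experiments; pentamidine (12 μM) reference.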

Leishmania amazonensis [5] = experiment: Antileishmanial activity against intracellular amastigotes of Leishmania amazonensis MHOM/BR/75/LTB0016 infected in Swiss mouse peritoneal macrophages assessed as inhibition of infection index after 72 hrs by light microscopic analysis; assay type: functional, organism-based; procedure, shortened: as §2
Mus musculus [6] = experiment: Toxicity in stationary-phase promastigotes of Leishmania amazonensis MHOM/BR/75/LTB0016 infected BALB/c mouse assessed as serum aspartate aminotransferase level at 30 mg/kg, po administered 5 times per week; assay type: organism-based; parameters: dose 30 mg/kg, route oral; conditions: in vivo; procedure, shortened: as §1
Leishmania amazonensis [7] = experiment: Antileishmanial activity against stationary-phase promastigotes of Leishmania amazonensis MHOM/BR/75/LTB0016 infected in BALB/c mouse assessed as reduction of lesion size at 30 mg/kg, po administered 5 times per week; assay type: functional, organism-based; parameters: dose 30 mg/kg
Procedure, shortened: (§3)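 BALB/c mice (five per group, specific pathogen-free) infected intradermally in the right ear with 2 × 106 L. amazonensis promastigotes. Compound diluted in PBS, given orally at 30 mg/kg/day once daily, five times a week, until day 52. Controls received oral sterile PBS. Meglumine antimoniate 30 mg/kg/day ip served as positive control. Lesions measured twice weekly by dial caliper. Parasite load from excised, weighed, minced ears by limiting dilution in Schneider's medium with 10% FCS; growth read after 7 days at 26 °C. n = 5 ears.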

[8] = Selectivity index, ratio of IC50 for Swiss mouse peritoneal macrophages to IC50 for intracellular amastigotes of Leishmania amazonensis MHOM/BR/75/LTB0016
Procedure, shortened: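 Ratio of the macrophage IC50 (AlamarBlue, 72 h) to the intracellular amastigote IC50 (infection index, 72 h).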

Mus musculus [9] = experiment: Toxicity in stationary-phase promastigotes of Leishmania amazonensis MHOM/BR/75/LTB0016 infected BALB/c mouse assessed as serum alanine aminotransferase level at 30 mg/kg, po administered 5 times per week; assay type: organism-based; parameters: dose 30 mg/kg, route oral; conditions: in vivo; procedure, shortened: as §1
Leishmania amazonensis [10] = experiment: Antileishmanial activity against stationary-phase promastigotes of Leishmania amazonensis MHOM/BR/75/LTB0016 infected in BALB/c mouse assessed as reduction of parasite burden at 30 mg/kg, po administered 5 times per week; assay type: functional, organism-based; parameters: dose 30 mg/kg; procedure, shortened: as §3

In the case of `CCCCCCCCCCCCCCCCOP(=O)([O-])OCC[N+](C)(C)C` [MILTEFOSINE], the “Ratio CC50/IC50” value [1] is reported as 28.9.
For `O=C(O[C@@H]1Cc2c(O)cc(O)cc2O[C@@H]1c1cc(O)c(O)c(O)c1)c1cc(O)c(O)c(O)c1` [EPIGALOCATECHIN GALLATE], the IC50 [2] was 436 µM, the Activity (Mus musculus [3]) was “Non-toxic” and the inhibition of growth at 12 µM (Leishmania amazonensis [4]) was 83.6%. For the same compound, the inhibition (Leishmania amazonensis [5]) was “Dose-dependent effect”, the IC50 (Leishmania amazonensis [5]; MHOM/BR/75/LTB0016, 72 h) was 1.6 µM and the Activity (Mus musculus [6]) was “Non-toxic”. The Activity (Leishmania amazonensis [7]) was “Active”, the “Ratio IC50” value [8] was 129.4 and the Activity (Mus musculus [9]) was “Non-toxic”. For the same compound, the Activity (Leishmania amazonensis [10]) was “Active”.
